Test results taken from ChEMBL document CHEMBL2021791, “Synthesis, structure-activity relationships and biological evaluation of caudatin derivatives as novel anti-hepatitis B virus agents” (Bioorg Med Chem, 2012).

Experiments:
Hepatitis B virus [1] = experiment: Antiviral activity against Hepatitis B virus infected in human HepG2(2.2.15) cells assessed as suppression of HBsAg secretion by ELISA; assay type: functional, organism-based
Hepatitis B virus [2] = experiment: Antiviral activity against Hepatitis B virus infected in human HepG2(2.2.15) cells assessed as suppression of HbeAg secretion by ELISA; assay type: functional, organism-based
Hepatitis B virus [3] = experiment: Antiviral activity against Hepatitis B virus infected in human HepG2(2.2.15) cells assessed as inhibition of viral DNA replication by RT-PCR analysis; assay type: functional, organism-based
[4] = Cytotoxicity against human HepG2(2.2.15) cells by MTT assay; assay type: cell-based; conditions: HepG2(2.2.15) cells
In short: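 HepG2 2.2.15 cells were exposed to compounds and viability was read by a modified MTT method. CC50 is the concentration giving 50% cytotoxicity. Values are means of at least two experiments.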

Hepatitis B virus [5] = experiment: Selectivity ratio of CC50 for human HepG2(2.2.15) cells to IC50 for Hepatitis B virus infected in human HepG2(2.2.15) cells assessed as inhibition of viral replication; assay type: cell-based; conditions: read-out: Ratio CC50/IC50
In short: (§1)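 The selectivity index was calculated as CC50/IC50. CC50 is MTT cytotoxicity in HepG2 2.2.15 cells. No index was given where a value could not be obtained.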

Hepatitis B virus [6] = experiment: Selectivity ratio of CC50 for human HepG2(2.2.15) cells to IC50 for Hepatitis B virus infected in human HepG2.2.15 cells assessed as suppression of HBsAg secretion; assay type: cell-based; conditions: read-out: Ratio CC50/IC50; in short: as §1

| Compound | IC50 (Hepatitis B virus [1]) | IC50 (Hepatitis B virus [2]) | IC50 (Hepatitis B virus [3]) | CC50 [4] | selectivity ratio (Hepatitis B virus [5]) | selectivity ratio (Hepatitis B virus [6]) |
| --- | --- | --- | --- | --- | --- | --- |
| CC(=O)[C@]1(O)CC[C@@]2(O)[C@]1(C)[C@H](OC(=O)/C=C(\C)C(C)C)C[C@@H]1[C@@]3(C)CC[C@H](OC(=O)c4ccnn4C)CC3=CC[C@]12O | 14.5 µM | > 721 µM | 2.82 µM | 10.1 µM | 3.6 |  |
| CC(=O)[C@]1(O)CC[C@@]2(O)[C@]1(C)[C@H](OC(=O)/C=C(\C)C(C)C)C[C@@H]1[C@@]3(C)CCC(=O)CC3=CC(=O)[C@]12O | 205 µM | > 1630 µM | 113 µM | 155 µM | 1.4 |  |
| CC(=O)[C@]1(O)CC[C@]23OC(C)(C)O[C@]24CC=C2C[C@@H](O)CC[C@]2(C)[C@H]4C[C@@H](OC(=O)/C=C(\C)C(C)C)[C@@]31C | 168 µM | > 1720 µM | 218 µM | 512 µM | 2.3 | 3 |
| CC(=O)[C@]1(O)CC[C@@]2(O)[C@]1(C)[C@H](OC(=O)/C=C(\C)C(C)C)C[C@@H]1[C@@]3(C)CC[C@H](OC(=O)CN(C)C)CC3=CC[C@]12O | 87.2 µM | > 749 µM | 13.8 µM | 50.5 µM | 3.6 |  |
| CC(=O)N1CCC[C@H]1C(=O)O[C@H]1CC[C@@]2(C)C(=CC[C@]3(O)[C@@H]2C[C@@H](OC(=O)/C=C(\C)C(C)C)[C@@]2(C)[C@]3(O)CC[C@@]2(O)C(C)=O)C1 | 70.7 µM | > 638 µM | 65.7 µM | 106 µM | 1.6 | 1.5 |
| CC(=O)[C@]1(O)CC[C@@]2(O)[C@]1(C)[C@H](OC(=O)/C=C(\C)C(C)C)C[C@@H]1[C@@]3(C)CC[C@H](OC(=O)CO)CC3=CC[C@]12O | 192 µM | 147 µM | 219 µM | 136 µM |  |  |
| CC(=O)[C@]1(O)CC[C@@]2(O)[C@]1(C)[C@H](OC(=O)/C=C(\C)C(C)C)C[C@@H]1[C@@]3(C)CC[C@H](OC(=O)c4ccc(Br)cn4)CC3=CC[C@]12O | 76.5 µM | > 626 µM | 12.5 µM | 48.4 µM | 3.9 |  |
| CC(=O)[C@]1(O)CC[C@@]2(O)[C@]1(C)[C@H](OC(=O)/C=C(\C)C(C)C)C[C@@H]1[C@@]3(C)CC[C@H](OC(=O)c4cccnc4)CC3=CC[C@]12O | 20.8 µM | > 1040 µM | 4.05 µM | 50.4 µM | 12.4 | 2.4 |
| COc1cc(C(=O)O[C@H]2CC[C@@]3(C)C(=CC[C@]4(O)[C@@H]3C[C@@H](OC(=O)/C=C(\C)C(C)C)[C@@]3(C)[C@]4(O)CC[C@@]3(O)C(C)=O)C2)on1 | 201 µM | > 1180 µM | 17 µM | 133 µM | 7.8 |  |
| COCC(=O)O[C@H]1CC[C@@]2(C)C(=CC[C@]3(O)[C@@H]2C[C@@H](OC(=O)/C=C(\C)C(C)C)[C@@]2(C)[C@]3(O)CC[C@@]2(OC(=O)COC)C(C)=O)C1 | 331 µM | > 1400 µM | 288 µM | > 1400 µM | > 4.9 | > 4.2 |
| CCOCC(=O)O[C@H]1CC[C@@]2(C)C(=CC[C@]3(O)[C@@H]2C[C@@H](OC(=O)/C=C(\C)C(C)C)[C@@]2(C)[C@]3(O)CC[C@@]2(O)C(C)=O)C1 | 68.2 µM | > 153 µM | 13.8 µM | 116 µM | 8.4 | 1.7 |
| CC(=O)[C@]1(OC(=O)CCC(=O)O)CC[C@@]2(O)[C@]1(C)[C@H](OC(=O)/C=C(\C)C(C)C)C[C@@H]1[C@@]3(C)CC[C@H](OC(=O)CCC(=O)O)CC3=CC[C@]12O | 653 µM | > 966 µM | > 241 µM | 483 µM |  |  |
| CC(=O)[C@]1(O)CC[C@@]2(O)[C@]1(C)[C@H](OC(=O)/C=C(\C)C(C)C)C[C@@H]1[C@@]3(C)CC[C@H](OP(=O)(Oc4ccccc4)Oc4ccccc4)CC3=CC[C@]12O | > 1940 µM | > 1940 µM | > 485 µM | > 1940 µM |  |  |
| COC(=O)COCC(=O)O[C@H]1CC[C@@]2(C)C(=CC[C@]3(O)[C@@H]2C[C@@H](OC(=O)/C=C(\C)C(C)C)[C@@]2(C)[C@]3(O)CC[C@@]2(O)C(C)=O)C1 | 51.6 µM | 78.6 µM | > 105 µM | 25.3 µM |  |  |
| COP(=O)(OC)O[C@H]1CC[C@@]2(C)C(=CC[C@]3(O)[C@@H]2C[C@@H](OC(=O)/C=C(\C)C(C)C)[C@@]2(C)[C@]3(O)CC[C@@]2(O)C(C)=O)C1 | > 1750 µM | > 1750 µM | 105 µM | 560 µM | 5.3 |  |
| COCC(=O)O[C@H]1CC[C@@]2(C)C(=CC[C@]3(O)[C@@H]2C[C@@H](OC(=O)/C=C(\C)C(C)C)[C@@]2(C)[C@]3(O)CC[C@@]2(O)C(C)=O)C1 | 70.4 µM | > 836 µM | 104 µM | 102 µM |  | 1.4 |
| CC(=O)[C@]1(OC(=O)/C=C/c2ccccc2Cl)CC[C@@]2(O)[C@]1(C)[C@H](OC(=O)/C=C(\C)C(C)C)C[C@@H]1[C@@]3(C)CC[C@H](OC(=O)/C=C/c4ccccc4Cl)CC3=CC[C@]12O | 599 µM | > 257 µM | > 148 µM | > 538 µM |  | 1.6 |
| CC(=O)[C@]1(OC(=O)/C=C/c2cc(F)cc(F)c2)CC[C@@]2(O)[C@]1(C)[C@H](OC(=O)/C=C(\C)C(C)C)C[C@@H]1[C@@]3(C)CC[C@H](OC(=O)/C=C/c4cc(F)cc(F)c4)CC3=CC[C@]12O | > 1580 µM | > 1580 µM | 183 µM | > 1580 µM | > 8.7 |  |
| CC(=O)[C@]1(OC(=O)CCCC(=O)O)CC[C@@]2(O)[C@]1(C)[C@H](OC(=O)/C=C(\C)C(C)C)C[C@@H]1[C@@]3(C)CC[C@H](OC(=O)CCCC(=O)O)CC3=CC[C@]12O | > 268 µM | > 268 µM | > 268 µM | > 268 µM |  |  |
| C/C(=C\C(=O)O[C@@H]1C[C@@H]2[C@@]3(C)CC[C@H](O)CC3=CC[C@@]2(O)[C@@]2(O)CC[C@@](O)(C(C)O)[C@@]12C)C(C)C (some centres undefined) | 307 µM | > 1050 µM | 172 µM | 217 µM | 1.3 |  |
| CC(=O)[C@]1(O)CC[C@@]2(O)[C@]1(C)[C@H](OC(=O)/C=C(\C)C(C)C)C[C@@H]1[C@@]3(C)CC[C@H](OC(=O)CCCC(=O)O)CC3=CC[C@]12O | > 385 µM | > 385 µM | 289 µM | 310 µM | 1.1 |  |
| CC(=O)[C@]1(O)CC[C@@]2(O)[C@]1(C)[C@H](OC(=O)/C=C(\C)C(C)C)C[C@@H]1[C@@]3(C)CC[C@H](OC(=O)Cc4ccncc4)CC3=CC[C@]12O | 19.7 µM | > 32.8 µM | > 414 µM | 39.9 µM |  |  |
| CC(=O)[C@]1(OC(=O)CCN2C(=O)c3ccccc3C2=O)CC[C@@]2(O)[C@]1(C)[C@H](OC(=O)/C=C(\C)C(C)C)C[C@@H]1[C@@]3(C)CC[C@H](OC(=O)CCN4C(=O)c5ccccc5C4=O)CC3=CC[C@]12O | > 809 µM | > 809 µM | > 202 µM | > 809 µM |  |  |
| CC(=O)[C@]1(O)CC[C@@]2(O)[C@]1(C)[C@H](OC(=O)/C=C(\C)C(C)C)C[C@@H]1[C@@]3(C)CC[C@H](OC(=O)CC#N)CC3=CC[C@]12O | 100 µM | > 161 µM | 7.32 µM | 122 µM | 10.5 | 1.2 |
| CC(=O)[C@]1(O)CC[C@@]2(O)[C@]1(C)[C@H](OC(=O)/C=C(\C)C(C)C)C[C@@H]1[C@@]3(C)CC[C@H](OC(=O)c4ccc(F)nc4)CC3=CC[C@]12O | 15.6 µM | > 687 µM | 4.97 µM | 14.3 µM | 2.9 |  |
